Publication PMC7983942 (Clinical Pharmacology and Therapeutics, 2020)

Experiments:
Assay type in all cases: in vitro ADME
[1] = biological target: T1, OATP1B1*14 (Homo sapiens, UniProt Q9Y6L6, N130D/P155T); experiment: Uptake into OATP1B1 variant-transfected vs wild-type HEK293 cells; conditions: for Uptake ratio as percentage of OATP1B1*14 in the same experiment: OATP1B1*14 (reference); for Uptake ratio (vs. wild‐type HEK293 cells): OATP1B1*14, 2 minutes
T1 sequence (Q9Y6L6 1-691 N130D/P155T): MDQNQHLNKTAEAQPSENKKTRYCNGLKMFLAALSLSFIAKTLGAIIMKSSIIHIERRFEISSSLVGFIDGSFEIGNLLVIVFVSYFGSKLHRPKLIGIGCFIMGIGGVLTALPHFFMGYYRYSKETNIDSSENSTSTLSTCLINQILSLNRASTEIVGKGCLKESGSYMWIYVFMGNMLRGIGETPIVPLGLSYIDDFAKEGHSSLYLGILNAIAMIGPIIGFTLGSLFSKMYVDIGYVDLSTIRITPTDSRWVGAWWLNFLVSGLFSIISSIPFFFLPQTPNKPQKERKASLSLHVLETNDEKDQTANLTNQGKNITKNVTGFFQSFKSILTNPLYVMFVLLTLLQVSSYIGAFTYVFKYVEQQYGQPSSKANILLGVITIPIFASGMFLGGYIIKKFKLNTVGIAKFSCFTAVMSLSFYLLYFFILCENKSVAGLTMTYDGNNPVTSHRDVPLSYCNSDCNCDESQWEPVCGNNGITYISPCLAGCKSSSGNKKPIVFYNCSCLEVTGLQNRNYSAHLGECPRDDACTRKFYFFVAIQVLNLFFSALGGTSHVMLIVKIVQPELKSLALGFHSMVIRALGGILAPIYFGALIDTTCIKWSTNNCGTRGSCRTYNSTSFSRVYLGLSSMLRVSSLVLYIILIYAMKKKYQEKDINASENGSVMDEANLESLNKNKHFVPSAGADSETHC

[2] = biological target: T2, OATP1B3 (Homo sapiens, UniProt Q9NPD5); experiment: Uptake into transporter-transfected vs wild-type HEK293 cells; conditions: rosuvastatin 1 µM, two to four minutes
T2 sequence (Q9NPD5 1-702): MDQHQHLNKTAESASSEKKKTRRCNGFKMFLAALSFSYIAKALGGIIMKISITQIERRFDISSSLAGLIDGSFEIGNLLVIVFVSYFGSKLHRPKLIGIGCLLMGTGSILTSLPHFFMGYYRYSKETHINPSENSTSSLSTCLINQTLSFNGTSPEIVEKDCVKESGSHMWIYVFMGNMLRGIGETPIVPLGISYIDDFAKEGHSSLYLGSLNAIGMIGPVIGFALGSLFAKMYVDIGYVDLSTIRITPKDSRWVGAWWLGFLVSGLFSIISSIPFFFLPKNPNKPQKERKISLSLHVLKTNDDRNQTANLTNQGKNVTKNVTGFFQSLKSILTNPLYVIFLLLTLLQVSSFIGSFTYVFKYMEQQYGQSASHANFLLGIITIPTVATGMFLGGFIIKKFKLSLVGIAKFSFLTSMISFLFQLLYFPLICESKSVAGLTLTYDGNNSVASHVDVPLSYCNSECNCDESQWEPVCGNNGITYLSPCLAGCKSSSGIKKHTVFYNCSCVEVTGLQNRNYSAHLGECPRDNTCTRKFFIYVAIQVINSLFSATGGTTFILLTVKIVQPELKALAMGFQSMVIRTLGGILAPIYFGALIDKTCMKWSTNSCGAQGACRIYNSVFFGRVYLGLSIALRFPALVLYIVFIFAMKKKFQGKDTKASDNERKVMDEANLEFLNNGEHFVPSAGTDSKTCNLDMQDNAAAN
Procedure, shortened: (§1)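 HEK293 cells stably transfected with OATP1B1*1A, OATP1B3 or OATP2B1, plus wild-type cells, were seeded on poly-D-lysine plates. Culture was 48 h at 37°C in DMEM with 10% FBS, pyruvate, nonessential amino acids and GlutaMAX. Test compound was 1 µM for 2 min; rosuvastatin probe was 1 µM over 2–4 min. Cells were washed four times in ice-cold buffer and lysed in methanol with internal standard. Readouts were uptake ratio versus wild-type and glucuronide/probe ratio of ratios; mean ± SD, n=3 in one experiment.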

[3] = biological target: T3, OATP2B1 (Homo sapiens, UniProt O94956); experiment: as above; conditions: rosuvastatin 1 µM, two to four minutes
T3 sequence (O94956 1-709): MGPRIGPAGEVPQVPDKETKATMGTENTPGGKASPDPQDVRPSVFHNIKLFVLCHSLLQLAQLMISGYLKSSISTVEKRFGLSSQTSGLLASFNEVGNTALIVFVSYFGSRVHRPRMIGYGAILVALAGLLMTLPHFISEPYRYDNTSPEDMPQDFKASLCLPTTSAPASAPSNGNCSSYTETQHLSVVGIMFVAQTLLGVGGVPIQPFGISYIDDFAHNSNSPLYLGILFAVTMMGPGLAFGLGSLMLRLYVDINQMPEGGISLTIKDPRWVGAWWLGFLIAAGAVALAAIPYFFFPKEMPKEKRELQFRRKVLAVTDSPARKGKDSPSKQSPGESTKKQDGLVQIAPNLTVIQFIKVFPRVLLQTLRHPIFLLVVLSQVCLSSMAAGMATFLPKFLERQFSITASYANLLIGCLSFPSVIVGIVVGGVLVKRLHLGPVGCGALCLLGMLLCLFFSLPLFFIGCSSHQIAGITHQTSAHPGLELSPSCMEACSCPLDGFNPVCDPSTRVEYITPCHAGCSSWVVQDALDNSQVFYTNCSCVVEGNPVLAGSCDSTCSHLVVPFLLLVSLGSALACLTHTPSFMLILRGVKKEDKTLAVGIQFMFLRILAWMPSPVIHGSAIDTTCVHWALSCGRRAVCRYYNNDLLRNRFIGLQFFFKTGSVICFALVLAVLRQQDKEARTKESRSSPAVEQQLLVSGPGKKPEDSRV
Procedure, shortened: as §1

[4] = experiment 1, substrate concentration 0.5 µM

Uptake ratio as percentage of OATP1B1*14 in the same experiment [1, 4]: 100%
Uptake ratio as percentage of OATP1B1*14 in the same experiment ([1]; experiment 2, substrate 1 µM): 100%
Uptake ratio (vs. wild‐type HEK293 cells) [1, 4]: 15 ± 0.2
Uptake ratio (vs. wild‐type HEK293 cells) ([1]; experiment 2, substrate 1 µM): 40 ± 3.3
Uptake ratio (vs. wild‐type HEK293 cells) ([1]; experiment 3, substrate 1 µM): 85 ± 5.3
Uptake ratio (vs. wild‐type HEK293 cells), probe [2]: 69.8 ± 1.9
Uptake ratio (vs. wild‐type HEK293 cells), probe [3]: 71.1 ± 9.6
SMILES: CC(C)c1nc(N(C)S(C)(=O)=O)nc(-c2ccc(F)cc2)c1/C=C/[C@@H](O)C[C@@H](O)CC(=O)O [Rosuvastatin]
